Experimental data: ChEMBL document CHEMBL1144236, “Synthesis of 1-arylpiperazyl-2-phenylcyclopropanes designed as antidopaminergic agents: cyclopropane-based conformationally restricted analogs of haloperidol” (Bioorg Med Chem, 2008)

Columns and labels:
[1] = Displacement of [3H]YM-09151-2 from human dopamine D4.2 receptor in membrane suspensions by liquid scintillation counter
[2] = Displacement of [3H]prazosin from adrenergic alpha1 receptor in ICR mouse brain homogenate; assay type: tissue-based
In short: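 Brain tissue was homogenized in 19 vol. of 50 mM Tris–HCl pH 7.5 and centrifuged at 40,000g for 15 min, then the pellet was washed once and resuspended in 24 vol. buffer. Homogenate (about 400 protein) was incubated with [3H]prazosin (0.05–1 nM) for 1 h at 20 °C. Binding was ended by rapid filtration, with filter-bound radioactivity counted by liquid scintillation.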

D(2) dopamine receptor = D(2) dopamine receptor (Homo sapiens, UniProt P14416); test: Displacement of [3H]YM-09151-2 from human dopamine D2S receptor in membrane suspensions by liquid scintillation counter
Sequence of D(2) dopamine receptor (P14416 whole entry): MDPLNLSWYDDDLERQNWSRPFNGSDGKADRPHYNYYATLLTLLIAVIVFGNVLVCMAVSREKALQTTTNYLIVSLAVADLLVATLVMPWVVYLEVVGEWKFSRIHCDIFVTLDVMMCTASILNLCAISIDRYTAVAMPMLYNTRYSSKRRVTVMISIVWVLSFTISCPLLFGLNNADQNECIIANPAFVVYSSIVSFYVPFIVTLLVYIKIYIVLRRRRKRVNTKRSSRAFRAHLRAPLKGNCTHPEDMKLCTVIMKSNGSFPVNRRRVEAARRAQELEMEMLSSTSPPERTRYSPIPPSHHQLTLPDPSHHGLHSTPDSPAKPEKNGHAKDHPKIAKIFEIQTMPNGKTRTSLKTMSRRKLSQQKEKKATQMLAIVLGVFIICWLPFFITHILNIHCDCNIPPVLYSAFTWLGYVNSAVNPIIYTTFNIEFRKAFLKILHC

Homo sapiens = species: Homo sapiens; test: Selectivity ratio of Ki for human dopamine D2S receptor to Ki for human dopamine D4.2 receptor

Cc1ccc(N2CCN(C[C@H]3C[C@@H]3c3ccccc3)CC2)c(C)c1 showed a Ki [1] of 0.13 µM and a Ki [2] of 0.432 µM.
Cc1ccc(N2CCN(C[C@@H]3C[C@@H]3c3ccccc3)CC2)c(C)c1 showed a Ki [1] of 2.05 µM and a Ki [2] of 0.537 µM.
With Cc1ccc(N2CCN(C[C@H]3C[C@]3(C)c3ccccc3)CC2)c(C)c1 the Ki (D(2) dopamine receptor) was over 10 µM, the Ki [1] was 0.236 µM and the Ratio Ki (Homo sapiens) was over 42. The Ki [2] was 0.906 µM.
With Cc1ccc(N2CCN(C[C@H]3C[C@H]3c3ccccc3)CC2)c(C)c1 the Ki [1] was 0.897 µM and the Ki [2] was 0.521 µM.
With Cc1ccc(N2CCN([C@H](C)[C@H]3C[C@]3(C)c3ccccc3)CC2)c(C)c1 the Ki (D(2) dopamine receptor) was over 10 µM, the Ki [1] was 4.66 µM and the Ratio Ki (Homo sapiens) was over 2.1. The Ki [2] was 0.401 µM.
In the case of O=C(CCCN1CCC(O)(c2ccc(Cl)cc2)CC1)c1ccc(F)cc1 [HALOPERIDOL], the Ki [1] is reported as 0.00932 µM.
With Cc1ccc(N2CCN([C@@H](C)[C@H]3C[C@]3(C)c3ccccc3)CC2)c(C)c1 the Ki (D(2) dopamine receptor) was over 10 µM, the Ki [1] was 4.19 µM and the Ratio Ki (Homo sapiens) was over 2.4. For the same molecule, the Ki [2] was 0.25 µM.
